Measured values: ChEMBL document CHEMBL1122931, “Uridine 5'-diphosphate glucose analogues. Inhibitors of protein glycosylation that show antiviral activity” (J Med Chem, 1985)

Assays:
Human alphaherpesvirus 1 = experiment: Concentration that protects by 50% the cytopathic effect induced by herpes simplex virus - 1.; format: functional
Method in brief: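 HeLa monolayers (DMEM + 10% newborn calf serum) infected with HSV-1 strain KOS (Vero-grown and titrated) at moi 0.5 pfu/cell in presence of several compound concentrations; 48 h at 37 °C, then cytopathic effect scored by phase-contrast microscopy. Toxicity judged microscopically in uninfected cells.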

[1] = (§1) Concentration that induces 50% cell toxicity was determined using monolayers of uninfected HeLa cells; format: cell-based; conditions: human, monolayers of uninfected HeLa cells; read-out: Tox50
Method in brief: (§2)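 Uninfected HeLa monolayers, grown in DMEM with 10% newborn calf serum, were exposed to several concentrations of compound. They were incubated for 48 h at 37 °C, as in the parallel HSV-1 cytopathic-effect assay. Toxicity was judged by phase-contrast microscopy.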

HeLa = experiment: as §1; format: cell-based; conditions: human, hela; read-out: Tox50; method in brief: as §2

Structure (SMILES) | CPE50 (Human alphaherpesvirus 1) | CC50 [1] | CC50 (HeLa)
NC(=O)O[C@H]1O[C@H](COCc2ccccc2)[C@@H](OCc2ccccc2)[C@H](OCc2ccccc2)[C@H]1OCc1ccccc1 | >350 µM | > 350 µM | 
O=c1[nH]c(=O)n([C@H]2C[C@H](O)[C@@H](CO)O2)cc1/C=C/Br [BRIVUDINE] | 1 µM | 400 µM | 
CC1(C)O[C@@H]2[C@H](O1)[C@@H](COS(N)(=O)=O)O[C@H]2n1ccc(=O)[nH]c1=O | 740 µM | 740 µM | 
NC12CC3CC(CC(C3)C1)C2 [AMANTADINE] | 200 µM | 500 µM | 
O=C(NS(=O)(=O)OC[C@H]1OC(n2ccc(=O)[nH]c2=O)[C@H](O)[C@@H]1O)O[C@H]1O[C@H](COCc2ccccc2)[C@@H](OCc2ccccc2)[C@H](OCc2ccccc2)[C@H]1OCc1ccccc1 (some centres undefined) | 90 µM | 360 µM | 
CC1(C)O[C@@H]2[C@H](O1)[C@@H](COS(=O)(=O)NC(=O)O[C@H]1O[C@H](COCc3ccccc3)[C@@H](OCc3ccccc3)[C@H](OCc3ccccc3)[C@H]1OCc1ccccc1)O[C@H]2n1ccc(=O)[nH]c1=O | 85 µM | 230 µM | 
CC(=O)N[C@H]1[C@@H](OC(=O)NS(=O)(=O)OC[C@H]2OC(n3ccc(=O)[nH]c3=O)[C@H](O)[C@@H]2O)O[C@H](COC(C)=O)[C@@H](OC(C)=O)[C@@H]1OC(C)=O (some centres undefined) | >575 µM | > 575 µM | 
CC(=O)N[C@H]1[C@@H](O[C@@H]2O[C@H](CC(O)[C@H]3O[C@@H](n4ccc(=O)[nH]c4=O)[C@H](O)[C@@H]3O)[C@H](O)[C@H](O)[C@H]2NC(=O)/C=C/CC(C)C)O[C@H](CO)[C@@H](N)[C@@H]1O (some centres undefined) [TUNICAMYCIN] |  |  | 1 µM
CC1(C)O[C@@H]2[C@H](O1)[C@@H](COC(N)=O)O[C@H]2n1ccc(=O)[nH]c1=O | >660 µM | > 660 µM | 
Nc1nc2c(ncn2COCCO)c(=O)[nH]1 [ACYCLOVIR] | 60 µM | 10000 µM | 
